Assay results published in ChEMBL document CHEMBL1133735, “Synthesis, in vitro anti-breast cancer activity, and intracellular decomposition of amino acid methyl ester and alkyl amide phosphoramidate monoesters of 3'-azido-3'-deoxythymidine (AZT)” (J Med Chem, 2000).

Columns and labels:
MCF7 [1] = test: In vitro cytotoxic concentration required to reduce MCF-7 cell growth by 50%; assay type: functional; conditions: Homo sapiens
Summary of the method: (§1)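 MCF-7 cells kept in RPMI 1640 with 10% heat-inactivated FBS, penicillin and streptomycin; 5×10^4 to 6×10^4 cells per well dosed with compound in PBS at final 0.001, 0.01, 0.1, 1, 10 and 100 µM; 48 h at 37 °C, 10% CO2. Brief trypsin release, viable cells counted by trypan blue exclusion; triplicate, untreated wells as control. CC50 = concentration giving 50% growth reduction versus control.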

[2] = Partition coefficient (logP); assay type: physicochemical; conditions: octanol/water
Summary of the method: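 Octanol and water pre-equilibrated (shaken 6 h, stood overnight); ~0.5 mg compound added, shaken 1 h at room temperature, centrifuged 1 h at 1000 rpm, left 30 h to equilibrate. Each phase read by UV absorbance, concentration from extinction coefficients via Beer-Lambert using standard curves over 2-300 µM. Duplicate or triplicate; mean of two values within 15%.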

CCRF-CEM [3] = test: Tested for intracellular levels of phosphoramidate against CEM cell lines.; assay type: functional, Homo sapiens
Summary of the method: (§2)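 About 1.5×10^6 MCF-7 or 3×10^6 CEM cells exposed to 100 µM compound for 17 h, then medium removed. Phosphorylated fractions (phosphates plus phosphoramidate) dephosphorylated with potato acid phosphatase in potassium hydrogen phthalate buffer, 4 h at 37 °C, dried, reconstituted in FPIA buffer; AZT quantified by RIA and phosphorylated amounts extrapolated. Reported as pmol per million cells.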

MCF7 [4] = test: Tested for intracellular levels of AZT phosphate against MCF-7 cell lines.; assay type: functional, Homo sapiens; summary of the method: as §2
MCF7 [5] = test: Tested for intracellular levels of phosphoramidate against MCF-7 cell lines.; assay type: functional, Homo sapiens; summary of the method: as §2
MCF7 [6] = test: Cytotoxic activity against MCF-7 cell lines.; assay type: functional, Homo sapiens; summary of the method: as §1
CCRF-CEM [7] = test: Cytotoxic activity against CEM cell lines.; assay type: functional, Homo sapiens
CCRF-CEM [8] = test: Tested for intracellular levels of AZT phosphate against CEM cell lines.; assay type: functional, Homo sapiens; summary of the method: as §2

| Compound | CC50 (MCF7 [1]) [µM] | logP [2] | also measured |
| --- | --- | --- | --- |
| COC(=O)[C@H](CC(C)C)NP(=O)(O)OC[C@H]1OC(n2cc(C)c(=O)[nH]c2=O)C[C@H]1N=[N+]=[N-] (stereo not given in full) | > 100 | -1.5 | – |
| CNC(=O)[C@H](Cc1ccc(O)cc1)NP(=O)(O)OC[C@H]1OC(n2cc(C)c(=O)[nH]c2=O)C[C@H]1N=[N+]=[N-] (stereo not given in full) | > 100 | -1.38 | – |
| Cc1cn(C2C[C@@H](N=[N+]=[N-])[C@@H](COP(=O)(O)N[C@@H](Cc3c[nH]c4ccccc34)C(=O)NC3CC3)O2)c(=O)[nH]c1=O (stereo not given in full) | 90 | -1.39 | – |
| Cc1cn(C2C[C@@H](N=[N+]=[N-])[C@@H](COP(=O)(O)N[C@@H](Cc3c[nH]c4ccccc34)C(=O)NC(C)C)O2)c(=O)[nH]c1=O (stereo not given in full) | > 100 | -1.3 | – |
| CCNC(=O)[C@H](Cc1c[nH]c2ccccc12)NP(=O)(O)OC[C@H]1OC(n2cc(C)c(=O)[nH]c2=O)C[C@H]1N=[N+]=[N-] (stereo not given in full) | > 100 | -1.53 | – |
| COC(=O)[C@H](Cc1ccc(O)cc1)NP(=O)(O)OC[C@H]1OC(n2cc(C)c(=O)[nH]c2=O)C[C@H]1N=[N+]=[N-] (stereo not given in full) | 10 | -1.59 | – |
| CNC(=O)[C@@H](Cc1c[nH]c2ccccc12)NP(=O)(O)OC[C@H]1OC(n2cc(C)c(=O)[nH]c2=O)C[C@H]1N=[N+]=[N-] (stereo not given in full) | > 100 | -1.89 | – |
| CNC(=O)[C@@H](Cc1ccccc1)NP(=O)(O)OC[C@H]1OC(n2cc(C)c(=O)[nH]c2=O)C[C@H]1N=[N+]=[N-] (stereo not given in full) | > 100 | -1.7 | – |
| COC(=O)[C@@H](NP(=O)(O)OC[C@H]1OC(n2cc(C)c(=O)[nH]c2=O)C[C@H]1N=[N+]=[N-])C(C)C (stereo not given in full) | 6 | -1.56 | – |
| Cc1cn(C2C[C@@H](N=[N+]=[N-])[C@@H](COP(=O)(O)N[C@@H](Cc3c[nH]c4ccccc34)C(=O)NC3CCCCC3)O2)c(=O)[nH]c1=O (stereo not given in full) | 16 | -0.914 | – |
| CNC(=O)[C@H](C)NP(=O)(O)OC[C@H]1OC(n2cc(C)c(=O)[nH]c2=O)C[C@H]1N=[N+]=[N-] (stereo not given in full) | > 100 | -1.21 | – |
| CNC(=O)[C@H](CC(C)C)NP(=O)(O)OC[C@H]1OC(n2cc(C)c(=O)[nH]c2=O)C[C@H]1N=[N+]=[N-] (stereo not given in full) | > 100 | -1.52 | – |
| CNC(=O)[C@@H](NP(=O)(O)OC[C@H]1OC(n2cc(C)c(=O)[nH]c2=O)C[C@H]1N=[N+]=[N-])C(C)C (stereo not given in full) | 2.2 | -1.64 | – |
| COC(=O)[C@H](C)NP(=O)(O)OC[C@H]1OC(n2cc(C)c(=O)[nH]c2=O)C[C@H]1N=[N+]=[N-] (stereo not given in full) | 5.8 | -1.25 | – |
| CNC(=O)[C@H](Cc1c[nH]c2ccccc12)NP(=O)(O)OC[C@H]1OC(n2cc(C)c(=O)[nH]c2=O)C[C@H]1N=[N+]=[N-] (stereo not given in full) | 0.016 | -1.38 | – |
| COC(=O)CNP(=O)(O)OC[C@H]1OC(n2cc(C)c(=O)[nH]c2=O)C[C@H]1N=[N+]=[N-] (stereo not given in full) | > 100 | -1.24 | – |
| CNC(=O)[C@H](Cc1ccccc1)NP(=O)(O)OC[C@H]1OC(n2cc(C)c(=O)[nH]c2=O)C[C@H]1N=[N+]=[N-] (stereo not given in full) | 1.4 | -1.49 | – |
| COC(=O)[C@@H](Cc1ccccc1)NP(=O)(O)OC[C@H]1O[C@@H](n2cc(C)c(=O)[nH]c2=O)C[C@@H]1N=[N+]=[N-] | > 100 | -1.33 | – |
| COC(=O)[C@H](Cc1ccccc1)NP(=O)(O)OC[C@H]1O[C@@H](n2cc(C)c(=O)[nH]c2=O)C[C@@H]1N=[N+]=[N-] | 0.4 | -1.84 | Amount (CCRF-CEM [3]): 7.8 pM (10e6*cells)-1; Amount (MCF7 [4]): 221 pM (10e6*cells)-1; Amount (MCF7 [5]): 295 pM (10e6*cells)-1; Cytotoxicity (MCF7 [6]): 0.4 µM; Cytotoxicity (CCRF-CEM [7]): >100 µM; Amount (CCRF-CEM [8]): 120.7 pM (10e6*cells)-1 |
| COC(=O)[C@@H](Cc1c[nH]c2ccccc12)NP(=O)(O)OC[C@H]1O[C@@H](n2cc(C)c(=O)[nH]c2=O)C[C@@H]1N=[N+]=[N-] | > 100 | -1.36 | – |
| COC(=O)[C@H](Cc1c[nH]c2ccccc12)NP(=O)(O)OC[C@H]1O[C@@H](n2cc(C)c(=O)[nH]c2=O)C[C@@H]1N=[N+]=[N-] | 0.059 | -0.686 | Amount (CCRF-CEM [3]): 14.6 pM (10e6*cells)-1; Amount (MCF7 [4]): 196.5 pM (10e6*cells)-1; Amount (MCF7 [5]): 213.6 pM (10e6*cells)-1; Cytotoxicity (MCF7 [6]): 0.059 µM; Cytotoxicity (CCRF-CEM [7]): >100 µM; Amount (CCRF-CEM [8]): 115.8 pM (10e6*cells)-1 |
| CNC(=O)CNP(=O)(O)OC[C@H]1O[C@@H](n2cc(C)c(=O)[nH]c2=O)C[C@@H]1N=[N+]=[N-] | 5 | -1.15 | – |
| Cc1cn([C@H]2C[C@H](N=[N+]=[N-])[C@@H](CO)O2)c(=O)[nH]c1=O [ZIDOVUDINE] | – | – | Amount (MCF7 [4]): 2658.4 pM (10e6*cells)-1; Cytotoxicity (MCF7 [6]): 0.008 µM; Cytotoxicity (CCRF-CEM [7]): 14.3 µM; Amount (CCRF-CEM [8]): 810.9 pM (10e6*cells)-1 |
